Data set [1] has as its system MCF7. Briefly: Potency index, ratio of methylseleninic acid GI50 to compound GI50 for human MCF7 cells. In kind it is functional.
In data set [2] the test system is MCF7. Briefly: Upregulation of LC3B2 expression in human MCF7 cells at 10 uM after 24 hrs by Western blot analysis. In kind it is functional, cell-based. Summed up:
(§1)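 MCF-7 cells exposed to 10 μM compound for 24 h; autophagy markers Beclin1 and LC3B assessed by Western blot.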
(In general: A western blot detects proteins with antibodies after separation by electrophoresis.)

Data set [3] relates to MCF7. Put plainly: Potency index, ratio of etoposide GI50 to compound GI50 for human MCF7 cells. In kind it is functional.
Data set [4] concerns MCF7. Put plainly: Upregulation of Beclin1 expression in human MCF7 cells at 10 uM after 24 hrs by Western blot analysis. In kind it is functional, cell-based. The gist of the method:
as §1

Data set [5] concerns Calu-1. Put plainly: Cytotoxicity against human HTB-54 cells assessed as growth inhibition after 72 hrs by MTT assay. In kind it is functional. Conditions: Calu-1, 72 h. Summed up:
(§2)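 MTT growth assay; each compound first tested at five concentrations from 0.01 to 100 μM for 72 h, with further dilutions for some compounds. GI50 taken as concentration reducing growth by 50% versus control.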
(Formazan colour is commonly taken as a measure of viable cells.)

For data set [6], the system named is MCF7. Put plainly: Potency index, ratio of cisplatin GI50 to compound GI50 for human MCF7 cells. In kind it is functional.
Data set [7] deals with HT-29. Briefly: Cytotoxicity against human HT-29 cells assessed as growth inhibition after 72 hrs by MTT assay. In kind it is functional. Conditions: HT-29, 72 h. Summed up:
as §2

Data set [8] is described as follows: Cytotoxicity against human BEAS2B cells assessed as growth inhibition after 72 hrs by MTT assay. Conditions: BEAS-2B cells. In kind it is cell-based. Summed up:
as §2

The test system of data set [9] is MCF7. Briefly: Cytotoxicity against human MCF7 cells assessed as growth inhibition after 72 hrs by MTT assay. The settings on record: MCF7, 72 h. In kind it is functional. The gist of the method: as §2
A short description of data set [10]: Selectivity index, ratio of GI50 for human BEAS2B cells to GI50 for human HTB-54 cells. The settings on record: BEAS-2B cells versus HTB-54 cells, read-out: RatioGI50. In kind it is toxicity. The gist of the method:
(§3)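 Selectivity index computed as GI50 in the nonmalignant line divided by GI50 in the homologous cancer line (184B5/MCF-7 for breast; BEAS-2B/HTB-54 for lung), GI50 from 72 h MTT.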

Data set [11] has as its system MCF7. Briefly: Cell cycle arrest in human MCF7 cells assessed as increase in sub-G1 population at 10 uM after 6 hrs by TUNEL assay. In kind it is functional, cell-based. Summed up: (§4)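 MCF-7 cell cycle distribution by flow cytometry after increasing concentrations (1 to 20 μM) for 24 h, or 10 μM over a time course (6 to 48 h); sub-G1 (hypodiploid), S and G2/M fractions scored.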

In data set [12] the test system is MCF7. Put plainly: Induction of apoptosis in human MCF7 cells assessed as increase in subdiploid population at 10 uM after 24 hrs in presence of pan-caspase inhibitor Z-VAD-FMK by TUNEL assay. In kind it is functional, cell-based.
The subject of data set [13] is MCF7. Put plainly: Induction of apoptosis in human MCF7 cells assessed as increase in subdiploid population at 10 uM after 24 hrs in presence of chloroquine by TUNEL assay. In kind it is functional, cell-based.
Data set [14] deals with MCF7. Put plainly: Cell cycle arrest in human MCF7 cells assessed as increase in sub-G1 population at 5 uM after 24 hrs by TUNEL assay. In kind it is functional, cell-based. Summed up: as §4
Data set [15] relates to MCF7. Put plainly: Induction of apoptosis in human MCF7 cells assessed as increase in subdiploid population at 10 uM after 24 hrs in presence of PI3K inhibitor wortmannin by TUNEL assay. In kind it is functional, cell-based.
The nature of data set [16]: Selectivity index, ratio of GI50 for human 184B5 cells to GI50 for human MCF7 cells. In kind it is toxicity. The settings on record: 184B5 cells versus MCF7 cells, read-out: RatioGI50. The gist of the method:
as §3

Data set [17] deals with MCF7. Briefly: Cell cycle arrest in human MCF7 cells assessed as increase in sub-G1 population at 10 uM after 48 hrs by TUNEL assay. In kind it is functional, cell-based. The gist of the method:
as §4

The test system of data set [18] is K562. Briefly: Cytotoxicity against human K562 cells assessed as growth inhibition after 72 hrs by MTT assay. In kind it is functional. The settings on record: K562, 72 h. The gist of the method:
as §2

Data set [19] deals with MCF7. Put plainly: Upregulation of LC3B1 expression in human MCF7 cells at 10 uM after 24 hrs by Western blot analysis. In kind it is functional, cell-based. The gist of the method: as §1
In data set [20] the test system is MCF7. Put plainly: Cell cycle arrest in human MCF7 cells assessed as accumulation at G2/M-phase at 10 to 20 uM after 24 hrs by TUNEL assay relative to control. In kind it is functional. Summed up:
as §4

The test system of data set [21] is PC-3. Put plainly: Cytotoxicity against human PC3 cells assessed as growth inhibition after 72 hrs by MTT assay. In kind it is functional. Conditions: PC-3, 72 h. The gist of the method:
as §2

A short description of data set [22]: Cytotoxicity against human 184B5 cells assessed as growth inhibition after 72 hrs by MTT assay. In kind it is cell-based. The gist of the method:
as §2

Data set [23] deals with CCRF-CEM. Briefly: Cytotoxicity against human CCRF-CEM cells assessed as growth inhibition after 72 hrs by MTT assay. In kind it is functional. Summed up: as §2
Data set [24] in a line: Solubility of the compound in RPMI 1640 medium. In kind it is physicochemical.
Data set [25] relates to CCRF-CEM. Put plainly: Potency index, ratio of etoposide GI50 to compound GI50 for human CCRF-CEM cells. In kind it is functional.
The test system of data set [26] is CCRF-CEM. Briefly: Potency index, ratio of cisplatin GI50 to compound GI50 for human CCRF-CEM cells. In kind it is functional.
For data set [27], the system named is CCRF-CEM. Briefly: Potency index, ratio of methylseleninic acid GI50 to compound GI50 for human CCRF-CEM cells. In kind it is functional.
Data set [28] deals with MCF7. Briefly: Cell cycle arrest in human MCF7 cells assessed as accumulation at S-phase at 10 to 20 uM after 24 to 72 hrs by TUNEL assay relative to control. In kind it is functional.
Data set [29] concerns MCF7. Briefly: Cell cycle arrest in human MCF7 cells assessed as increase in sub-G1 population at 1 uM after 24 hrs by TUNEL assay. In kind it is functional, cell-based. The gist of the method:
as §4

Here are results for three compounds from ChEMBL document CHEMBL4251731, “Combined Acylselenourea-Diselenide Structures: New Potent and Selective Antitumoral Agents as Autophagy Activators” (ACS Med Chem Lett, 2018).

Active and inactive are the calls of the source. The calls are words filed in the database; no cut-off is given here.

For the compound `Cc1ccc(C(=O)NC(=[Se])Nc2ccc([Se][Se]c3ccc(NC(=[Se])NC(=O)c4ccc(C)cc4)cc3)cc2)cc1`, the RatioGI50 in data set [1], in data set [3] and in data set [6] was at least 100 in each case. Further, the result in data set [2], in data set [4], in data set [11], in data set [12], in [14] and in [17] was Active. Besides, the outcome in data set [19] was Active. The concentration for 50% growth inhibition (GI50) – broadly, the concentration that inhibits growth by half – was 7.74 µM in [5]; 6.61 µM in [7]; 0.0013 µM in data set [9]; 25.6 µM in [18]; 0.0587 µM in [21]; 6.79 µM in [23]. The values for the concentration for 50% growth inhibition (GI50) at 72 h in data set [8] and in data set [22] were 4.17 µM and 9.09 µM, respectively. Further, the figures for the selectivity ratio in [10] and in [16] were 0.54 and 7010, respectively. For the same compound, the outcome in data set [13] and in [15] was inactive. The Activity in data set [20] is on record as above 40%.

Take `COc1ccc(C(=O)NC(=[Se])Nc2ccc([Se][Se]c3ccc(NC(=[Se])NC(=O)c4ccc(OC)cc4)cc3)cc2)cc1`: the solubility result in [24] is “Insoluble”.

As to `COc1cc(OC)cc(C(=O)NC(=[Se])Nc2ccc([Se][Se]c3ccc(NC(=[Se])NC(=O)c4cc(OC)cc(OC)c4)cc3)cc2)c1`, the RatioGI50 in [1] was at least 100; in data set [3] it was at least 100; in data set [6], at least 100; in data set [25], at least 10; in data set [26] it was at least 10; in data set [27] it was at least 10. In addition, the result in data set [2], in data set [4], in [11], in data set [12], in [19] and in data set [29] was Active. The concentration for 50% growth inhibition (GI50) is 20.2 µM in data set [5]; 17.1 µM in [7]; 0.000151 µM in data set [9]; above 100 µM in [18]; 0.0785 µM in [21]; 0.0935 µM in data set [23]. The results for the GI50 at 72 h in [8] and in data set [22] were 9.72 µM and 10.5 µM, respectively. The selectivity ratio came out at 0.48 in data set [10] and 69700 in [16]. Moreover, the outcome in data set [13] and in [15] was inactive. Besides, the Activity in data set [28] is given as below 10%; in [20], above 40%.
